Bioassay records as filed in PubChem.
Most compounds without a hit are left out; they make up all but 3.6% or so of the library.
PAFAH1B3 FP inh: inhibitors of human PAFAH1B3 | Q15102 | recombinant PAFAH1B3, FP-rhodamine probe, fluorescence polarization | inhibition, % at 3.39 µM | 0.28% of 340,000 active | AID 492972;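 active means inhibition above the screen-wide average of all tested compounds plus 3 SD, cut at about 25% in these data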;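 further: 0% = enzyme with DMSO only and 100% = wells lacking PAFAH1B3 protein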
PAFAH2 inh: inhibitors of human PAFAH2; Q99487; recombinant PAFAH2, FP-rhodamine activity probe, fluorescence polarization; inhibition, % at 3.39 µM; 0.99% of 340,000 active; AID 492956;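 active means inhibition above the mean over all tested compounds plus 3 SD, cut at about 30% in these data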;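 further: inhibitors block probe labeling of enzyme so polarization drops; 0% = enzyme with DMSO and 100% = wells lacking PAFAH2 protein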
IMP-1 inhibitor: inhibitors of Pseudomonas aeruginosa IMP-1 metallo-beta-lactamase; 0.45% of 290,000 active; inhibition, % at 5.6 µM; purified IMP-1, nitrocefin hydrolysis, epi-absorbance fluorescence; AID 1556;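 active means inhibition above the mean plus 3 SD of all compounds in the same screening run, cut at about 4.5% in these data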;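 further: 0% = IMP-1 with DMSO and 100% = DMSO wells lacking enzyme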
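System – purified recombinant IMP-1 beta-lactamase · Input – IMP-1 dispensed at 0.2 nM · Timing – 15 min preincubation plus 25 min reaction at 25 °C · Signal – Epi-absorbance fluorescence, 480 nm excitation, 530 nm emission · Measure – percent IMP-1 inhibition derived from blank-referenced optical density · Controls – Enzyme-plus-DMSO low control, enzyme-free DMSO high control · Replication – singlicate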
PAFAH1B2 FP inh: blocks human PAF acetylhydrolase 1b catalytic subunit 2; 1.2% of 340,000 active; inhibition, % at 3.39 µM; P68402; recombinant PAFAH1B2, FP-rhodamine activity probe, fluorescence polarization;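 active means inhibition above the mean of all tested compounds plus 3 SD, cut at about 24% in these data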;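 further: 0% = enzyme with DMSO and 100% = wells lacking PAFAH1B2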
pPAFAH FP inh: pPAFAH (human) enzyme inhibition | Q13093 | recombinant pPAFAH, FP-rhodamine probe fluorescence polarization | inhibition, % at 3.39 µM | 1.5% of 330,000 active | AID 463082;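 active means inhibition above the mean inhibition across the screen plus 3 SD, cut at about 25% in these data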;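 further: inhibitors block binding of the rhodamine activity-based probe so polarization drops; 0% = enzyme with DMSO and 100% = wells lacking pPAFAH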
Target sequence (Q13093 whole entry, looked up): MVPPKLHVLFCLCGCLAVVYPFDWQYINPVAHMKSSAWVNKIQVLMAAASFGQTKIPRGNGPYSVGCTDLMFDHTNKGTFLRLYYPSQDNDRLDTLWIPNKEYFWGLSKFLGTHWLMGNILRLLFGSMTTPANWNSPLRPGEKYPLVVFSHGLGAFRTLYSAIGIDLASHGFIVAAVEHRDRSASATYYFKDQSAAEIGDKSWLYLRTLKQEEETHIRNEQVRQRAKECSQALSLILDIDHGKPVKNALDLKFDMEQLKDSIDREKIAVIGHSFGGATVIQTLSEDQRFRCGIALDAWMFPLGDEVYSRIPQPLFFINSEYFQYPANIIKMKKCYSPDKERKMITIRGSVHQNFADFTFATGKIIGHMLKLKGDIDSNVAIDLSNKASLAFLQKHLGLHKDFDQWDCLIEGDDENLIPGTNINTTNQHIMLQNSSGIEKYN
VIM-2 inhibitor: inhibitors of Pseudomonas aeruginosa VIM-2 metallo-beta-lactamase. purified VIM-2, nitrocefin hydrolysis, epi-absorbance fluorescence. AID 1527. inhibition, % at 5.6 µM. 0.89% of 290,000 active;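 active means inhibition above the mean of all tested compounds plus 3 SD, cutoff set per screening run, cut at about 7.5% in these data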;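 further: red hydrolysis product quenches plate fluorescence so inhibitors raise well fluorescence; 0% = enzyme with DMSO and 100% = DMSO without enzyme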
The depositor's hits bear a star; . = no result given.

SMILES	PAFAH1B3 FP inh	PAFAH2 inh	IMP-1 inhibitor	PAFAH1B2 FP inh	pPAFAH FP inh	VIM-2 inhibitor
COc1cc2c(cc1OC)[C@@H](NC(=O)CCC1CCCCC1)[C@H](O)C2	4	1	.	0	8	.
Cc1ccc(S(=O)(=O)N2CCC(=O)N(C(COC(=O)Nc3ccccc3)Cc3ccccc3)CC2)cc1 (configuration not stated)	6	4	-1	35*	7	-4
COc1ccccc1-c1sc2cc3c(cc2c1C#Cc1cncn1C)OCO3	1	4	.	-7	12	.
Cc1ccc(C(=O)N/N=C/c2c(O)ccc3ccccc23)cn1	25	7	-2	19	31*	-1
O=C(COC(=O)/C=C/c1ccccc1)Nc1cccnc1Cl	4	28	.	6	-1	.
c1ccc(-c2nnc(-c3ccco3)o2)cc1	0	-3	-3	0	-1	-1
Clc1ccc(N2CCN(/N=C/c3cccnc3)CC2)cc1	0	2	-2	28*	6	-1
Cn1c2ccc(F)cc2c2nnc(SCCN3CCCCC3)nc21	5	-2	-2	0	.	12*
CCOc1ccccc1C=C1SC(=S)N(CC)C1=O	12	-2	.	-3	.	.
O=C1/C(=C/c2ccccn2)SC(=S)N1NS(=O)(=O)c1ccccc1	10	4	-3	7	3	-3
OCCN(CCO)c1ccc2ccccc2c1	4	4	-1	0	8	2
CN1C(=O)N(C)c2ccc(Br)c3cccc1c23	3	-2	1	4	.	11*
COc1cccc(CN(C)C(=O)CCNC(=O)c2ccco2)c1	3	10	.	-2	-1	.
CN(c1ccccc1)S(=O)(=O)c1cccc(NC(=O)CSc2ncn[nH]2)c1	-1	4	-4	25*	2	-2
c1ccc(C[C@H]2CN=C(Nc3ccccc3)N2CC2CCCCCC2)cc1	-2	1	.	-2	-5	.
Cc1ccc(C)c(OCCC(=O)OCC(=O)NNC(=O)c2ccccc2)c1	3	0	.	2	31*	.
O=C(NN1C(=O)c2cc(Br)ccc2NC1c1ccccc1Cl)c1ccncc1 (configuration not stated)	4	8	-1	-1	1	-4
Cn1c(CNC(=O)c2ccccc2F)cc2ccccc21	6	9	-1	2	7	2
OCc1nnc2c3ccccc3c(-c3ccccc3)nn12	-4	-4	2	-1	-5	11*
CCn1c(SCC(=O)N(C)C)nc2cc(S(=O)(=O)N3CCOCC3)ccc21	2	8	.	78*	1	.
Nc1ccc(N)c(C(=O)O)c1	69*	66*	.	47*	34*	.
N#CCc1ccc(Oc2ncccn2)cc1	5	0	1	-1	-1	-1
CCOc1ccc(NS(=O)(=O)c2ccc(C(=O)NCCN3CCOCC3)cc2)cc1	4	-1	.	-2	32*	.
Cc1ccc(O)c(CNc2nccs2)c1	4	-2	-1	0	7	-1
CCOc1ccc(N2CC(C(=O)Nc3ccccc3OC)CC2=O)cc1 (configuration not stated)	2	2	-5	0	0	-5
SMILES	PAFAH1B3 FP inh	PAFAH2 inh	IMP-1 inhibitor	PAFAH1B2 FP inh	pPAFAH FP inh	VIM-2 inhibitor
Cc1ccc(OCCC(=O)OCC(=O)N2CCN(S(=O)(=O)c3ccc(Cl)cc3)CC2)cc1	4	-6	.	28*	16	.
Cc1ccc(N/N=C(/Sc2nnnn2-c2ccccc2)C(=O)c2ccccc2)cc1	-3	0	-3	27*	2	-4
O=C(CC(C(=O)O)c1cccc(Cl)c1)c1ccccc1 (configuration not stated)	11	5	0	-2	3	11*
CCCN1CCC(=NNC(=O)c2ccc(Br)o2)CC1	-2	3	-4	-2	3	-5
COc1cc(CNc2ccc(N3CCCC3)cc2)cc(Cl)c1OC	10	-4	-1	7	28*	1
O=c1[nH]c2c(s1)C(c1ccco1)C1C3CCC(C3)C1S2 (configuration not stated)	0	12	1	57*	4	5
CC(=O)OC1CCC2(C)C3CCC4(C)C(C(C)=O)CCC4C3CC3OC32C1 (configuration not stated)	-2	-4	.	5	.	.
O=C(CNC(=O)c1ccc(S(=O)(=O)N2CCCC2)cc1)N/N=C/c1c(Cl)cccc1Cl	13	-8	-1	0	7	1
Cc1cc2[nH]c(=O)c(=O)[nH]c2cc1S(=O)(=O)N1CCC(C)CC1	7	3	-3	25*	5	-1
CNC(=O)C(=O)Nc1nc(C23CC4CC(CC(C4)C2)C3)cs1	10	5	-2	26*	-5	-3
COc1ccc(-c2cc(C(F)(F)F)nc(-n3cncn3)n2)cc1	-6	-1	-2	7	3	11*
CCOc1cc(N2CCOCC2)c(OCC)cc1NC(=O)CN1C(=O)NC2(CCCCC2)C1=O	4	1	.	1	1	.
CC1CCN(C(=O)CNC(=O)CNS(=O)(=O)c2ccccc2)CC1	6	6	-4	7	6	-1
O=C(Nc1cccc(/C=C/c2ccccn2)c1)c1cc(Cl)ccn1	-2	2	-1	0	6	1
O=C(O)C1CCN(C(=O)Cc2ccccc2)CC1	1	-22	-3	1	-3	-4
Cc1ccc(NC(=O)CCSCCC(=O)Nc2ccc(C)c(C)c2)cc1C	-8	-15	-2	29*	5	-3
Cc1ccc(NC(=O)C(C)SCc2nc3sc4c(c3c(=O)[nH]2)CCCC4)nc1 (configuration not stated)	0	-3	-2	29*	17	-2
O=C(N/N=C/c1cc([N+](=O)[O-])ccc1O)C1CC1	15	1	-3	5	-3	-7
CC(=O)C[C@@H](O)CC(=O)[C@H]1OC(=O)CCCCCCCCc2ccccc21	4	-3	.	43*	0	.
CCn1nccc1C(=O)Nc1cccc(C)c1C	-2	0	17*	0	-3	-1
